One molecule from ChEMBL document CHEMBL4138058, “Design and synthesis of novel selective estrogen receptor degradation inducers based on the diphenylheptane skeleton” (Medchemcomm, 2017) can be followed below.

What all share (type): cell-based
Experiment [1] has as its target T1, Vitamin D3 receptor (Homo sapiens) (UniProt P11473).
T1 sequence (whole entry): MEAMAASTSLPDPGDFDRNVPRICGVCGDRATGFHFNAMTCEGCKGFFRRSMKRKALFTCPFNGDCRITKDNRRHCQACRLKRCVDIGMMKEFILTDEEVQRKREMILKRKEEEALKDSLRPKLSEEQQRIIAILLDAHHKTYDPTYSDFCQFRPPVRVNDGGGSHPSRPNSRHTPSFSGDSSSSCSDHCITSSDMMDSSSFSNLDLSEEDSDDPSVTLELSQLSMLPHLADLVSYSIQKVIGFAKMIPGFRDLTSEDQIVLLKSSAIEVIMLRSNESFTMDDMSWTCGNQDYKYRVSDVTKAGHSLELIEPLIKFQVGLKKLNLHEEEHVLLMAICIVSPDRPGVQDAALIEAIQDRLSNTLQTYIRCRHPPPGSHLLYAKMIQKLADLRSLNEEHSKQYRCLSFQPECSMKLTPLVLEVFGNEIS
Description: Downregulation of VDR expression in human MCF7 cells at 10 uM after 6 hrs by Western blot method relative to lamin B. In short, it runs like this: (§1)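 MCF-7 cells kept in DMEM with 10% FBS, kanamycin and 10 μg/mL insulin, then exposed to compounds for 6 h. Lysates made in SDS buffer (0.1 M Tris-HCl pH 8.0, 10% glycerol, 1% SDS), boiled, BCA-normalized and run on SDS-PAGE. Blots probed with anti-ERα, AR, AhR or VDR and β-actin or lamin B. Chemiluminescence quantified as target/loading-protein ratio; means ± S.E., n=3.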
Background: In western blotting, separated proteins are transferred to a membrane and probed.

The target in experiment [2] is T2, Estrogen receptor (Homo sapiens) (UniProt P03372).
T2 sequence (whole entry): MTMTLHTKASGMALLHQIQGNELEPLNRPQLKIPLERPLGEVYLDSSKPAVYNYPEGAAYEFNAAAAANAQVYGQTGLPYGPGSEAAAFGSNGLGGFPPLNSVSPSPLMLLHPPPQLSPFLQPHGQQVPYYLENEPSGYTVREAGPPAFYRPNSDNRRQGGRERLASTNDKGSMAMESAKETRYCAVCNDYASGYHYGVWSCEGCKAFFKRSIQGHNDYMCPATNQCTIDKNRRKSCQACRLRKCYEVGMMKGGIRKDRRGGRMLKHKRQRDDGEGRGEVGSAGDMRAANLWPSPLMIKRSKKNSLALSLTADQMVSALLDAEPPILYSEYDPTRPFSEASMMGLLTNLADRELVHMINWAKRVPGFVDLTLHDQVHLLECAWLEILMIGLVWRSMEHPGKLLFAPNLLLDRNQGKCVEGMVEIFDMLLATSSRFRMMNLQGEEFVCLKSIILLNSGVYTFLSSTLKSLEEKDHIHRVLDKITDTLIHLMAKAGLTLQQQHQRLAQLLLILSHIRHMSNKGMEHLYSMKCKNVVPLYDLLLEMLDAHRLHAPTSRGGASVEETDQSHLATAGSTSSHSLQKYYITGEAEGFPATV
Description: Downregulation of ERalpha expression in human MCF7 cells at 1 uM after 6 hrs by Western blot method relative to beta-actin. In a few lines:
as §1

The target of experiment [3] is T1, Vitamin D3 receptor (Homo sapiens). Nature of the experiment: Downregulation of VDR expression in human MCF7 cells at 1 uM after 6 hrs by Western blot method relative to lamin B. In a few lines: as §1
Experiment [4] has as its target T3, Androgen receptor (Homo sapiens) (UniProt P10275).
T3 sequence (whole entry): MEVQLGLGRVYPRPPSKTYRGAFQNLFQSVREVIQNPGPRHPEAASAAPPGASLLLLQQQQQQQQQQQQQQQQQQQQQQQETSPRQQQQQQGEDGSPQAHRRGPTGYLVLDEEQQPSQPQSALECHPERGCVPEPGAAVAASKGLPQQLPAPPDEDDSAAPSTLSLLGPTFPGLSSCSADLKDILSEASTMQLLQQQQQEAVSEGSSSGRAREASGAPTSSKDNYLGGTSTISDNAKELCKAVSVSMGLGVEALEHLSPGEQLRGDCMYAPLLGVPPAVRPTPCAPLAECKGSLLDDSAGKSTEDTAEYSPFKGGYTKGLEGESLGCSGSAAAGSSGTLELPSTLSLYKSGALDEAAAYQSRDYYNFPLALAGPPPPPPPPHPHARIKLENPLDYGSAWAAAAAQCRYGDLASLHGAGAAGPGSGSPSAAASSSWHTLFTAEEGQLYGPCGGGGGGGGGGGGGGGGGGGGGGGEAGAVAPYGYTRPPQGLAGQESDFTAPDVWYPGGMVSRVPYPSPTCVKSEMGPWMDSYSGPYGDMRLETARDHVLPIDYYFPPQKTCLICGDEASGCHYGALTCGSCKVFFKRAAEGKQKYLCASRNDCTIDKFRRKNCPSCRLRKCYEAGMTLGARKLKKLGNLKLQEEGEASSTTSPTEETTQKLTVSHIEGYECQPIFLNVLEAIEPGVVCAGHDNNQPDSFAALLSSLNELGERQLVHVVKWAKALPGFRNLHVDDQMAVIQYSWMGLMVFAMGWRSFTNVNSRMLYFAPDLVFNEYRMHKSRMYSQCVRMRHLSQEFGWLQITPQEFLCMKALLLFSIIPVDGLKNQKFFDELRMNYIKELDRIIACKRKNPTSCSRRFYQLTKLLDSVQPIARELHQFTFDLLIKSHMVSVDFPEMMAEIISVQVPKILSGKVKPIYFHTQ
Nature of the experiment: Downregulation of androgen receptor expression in human MCF7 cells at 3 uM after 6 hrs by Western blot method relative to lamin B. In a few lines: as §1

The target of experiment [5] is T2, Estrogen receptor (Homo sapiens). Description: Downregulation of ERalpha expression in human MCF7 cells at 10 uM after 6 hrs by Western blot method relative to lamin B. In short, it runs like this: as §1
Experiment [6] addresses T3, Androgen receptor (Homo sapiens). Nature of the experiment: Downregulation of androgen receptor expression in human MCF7 cells at 10 uM after 6 hrs by Western blot method relative to lamin B. In a few lines: as §1
The target of experiment [7] is T2, Estrogen receptor (Homo sapiens). Description: Downregulation of ERalpha expression in human MCF7 cells at 1 uM after 6 hrs by Western blot method relative to lamin B. In short, it runs like this: as §1
For experiment [8] the target is unchanged. Description: Downregulation of ERalpha expression in human MCF7 cells at 3 uM after 6 hrs by Western blot method relative to lamin B. In a few lines: as §1
A further experiment addresses T4, Estrogen receptor (Homo sapiens, UniProt P03372).
T4 sequence (P03372 whole entry): T2 sequence (whole entry)
Nature of the experiment: Antagonist activity at GAL4-fused human ERalpha LBD expressed in HEK293 cells assessed as inhibition of 17beta-estradiol-induced transcriptional activation after 16 to 20 hrs by luciferase reporter gene assay. In short, it runs like this: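 HEK293 cells grown in phenol red-free DMEM with 10% FBS at 37 °C, 5% CO2. Calcium phosphate co-transfection with GAL4-hERα LBD plasmid, MH100x4-tk-luciferase reporter and β-galactosidase normalization plasmid. Compounds added 8 h post-transfection with 0.3 nM 17β-estradiol; harvested 16–20 h later. Luciferase normalized to β-galactosidase; means of triplicate assays.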
In general terms: Reporter assays use an easily measured gene product as a stand-in for the process of interest.

Molecules are shown by their SMILES.

One may read the IC50 as the point on the concentration scale where inhibition reaches its midpoint.

Turning to `CCCCCCCCCCNCCOc1ccc(C(CCC)(CCC)c2ccc(O)c(C)c2)cc1C`, the Activity in experiment [1] is 80%; in experiment [2], 76%; in experiment [3], 100%; in [4], 106%; in experiment [5], 32 to 44%; in experiment [6], 98%. Besides, the Activity in experiment [7] was in the range of 58 to 76%; in experiment [8] it was 47 to 59%. Further, at Estrogen receptor, the IC50 stood at 45 nM.
